Measured values as given in ChEMBL document CHEMBL1152843, “Synthesis of new series of 5,6-dihydro-4H-1,2-oxazines via hetero Diels-Alder reaction and evaluation of antimicrobial activity” (2009).
Values after ≈ are worked out from the molar mass of the structure shown.

Experiments:
Type in all cases: functional
[1] = tested on: Aspergillus niger; test: Antifungal activity against Aspergillus niger after 48 hrs by cup diffusion method
[2] = tested on: Fusarium verticillioides; test: Antifungal activity against Fusarium moniliforme at 20 ug after 48 hrs by cup diffusion method; conditions: for zone of inhibition at 20 µg/disc: read-out: IZ
Summary of the method: (§1)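 Cup diffusion on 9 cm plates seeded with 1 × 10⁶ cfu of fungi, with spores adjusted to at least 1 × 10⁶ cfu/ml in potato dextrose broth. Compound in DMF was placed in 5 mm agar cups and left 1 h to diffuse. Plates were incubated at 28 °C for 48 h and the inhibition zone read in mm. DMF was the negative control.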

[3] = tested on: Klebsiella pneumoniae; test: Antibacterial activity against Klebsiella pneumoniae […] after 24 hrs by cup diffusion method
[4] = tested on: Fusarium verticillioides; test: Antifungal activity against Fusarium moniliforme after 48 hrs by cup diffusion method
[5] = tested on: Aspergillus flavus; test: Antifungal activity against Aspergillus flavus at 20 ug after 48 hrs by cup diffusion method; conditions: for zone of inhibition at 20 µg/disc: read-out: IZ; summary of the method: as §1
[6] = tested on: Pseudomonas aeruginosa; test: Antibacterial activity against Pseudomonas aeruginosa MTCC 1688 after 24 hrs by cup diffusion method
[7] = tested on: Fusarium oxysporum; test: Antifungal activity against Fusarium oxysporum at 20 ug after 48 hrs by cup diffusion method; conditions: for zone of inhibition at 20 µg/disc: read-out: IZ; summary of the method: as §1
[8] = tested on: Aspergillus niger; test: Antifungal activity against Aspergillus niger at 20 ug after 48 hrs by cup diffusion method; conditions: read-out: IZ; summary of the method: as §1
[9] = tested on: Staphylococcus aureus; test: Antibacterial activity against Staphylococcus aureus MTCC 737 at 20 ug after 24 hrs by cup diffusion method; conditions: MTCC 737, 24 h, read-out: IZ
Summary of the method: (§2)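 Agar cup diffusion. Plates of sterile medium in 9 cm dishes were seeded with 1 × 10⁵ cfu of bacteria, with the suspension adjusted to at least 1 × 10⁵ cfu/ml in nutrient broth. Compound in DMF was placed in 5 mm cups and pre-diffused for 1 h. Plates were incubated at 37 °C for 24 h and the inhibition zone measured in mm. DMF served as negative control.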

[10] = tested on: Escherichia coli; test: Antibacterial activity against Escherichia coli MTCC 443 after 24 hrs by cup diffusion method
[11] = tested on: Klebsiella pneumoniae; test: Antibacterial activity against Klebsiella pneumoniae […] at 20 ug after 24 hrs by cup diffusion method; conditions: for zone of inhibition at 20 µg/disc: read-out: IZ; summary of the method: as §2
[12] = tested on: Pseudomonas aeruginosa; test: Antibacterial activity against Pseudomonas aeruginosa MTCC 1688 at 20 ug after 24 hrs by cup diffusion method; conditions: MTCC 1688, 24 h, read-out: IZ; summary of the method: as §2
[13] = tested on: Aspergillus flavus; test: Antifungal activity against Aspergillus flavus after 48 hrs by cup diffusion method
[14] = tested on: Fusarium oxysporum; test: Antifungal activity against Fusarium oxysporum after 48 hrs by cup diffusion method
[15] = tested on: Escherichia coli; test: Antibacterial activity against Escherichia coli MTCC 443 at 20 ug after 24 hrs by cup diffusion method; conditions: MTCC 443, 24 h, read-out: IZ; summary of the method: as §2
[16] = tested on: Staphylococcus aureus; test: Antibacterial activity against Staphylococcus aureus MTCC 737 after 24 hrs by cup diffusion method

Molecule | MIC [1] [µg/mL] | zone of inhibition at 20 µg/disc [2] [mm] | MIC [3] [µg/mL] | MIC [4] [µg/mL] | zone of inhibition at 20 µg/disc [5] [mm] | MIC ([6]; MTCC 1688, 24 h) [µg/mL] | zone of inhibition at 20 µg/disc [7] [mm] | zone of inhibition at 20 µg/disc [8] [mm] | zone of inhibition at 20 µg/disc [9] [mm] | MIC ([10]; MTCC 443, 24 h) [µg/mL] | zone of inhibition at 20 µg/disc [11] [mm] | zone of inhibition at 20 µg/disc [12] [mm] | MIC [13] [µg/mL] | MIC [14] [µg/mL] | zone of inhibition at 20 µg/disc [15] [mm] | MIC ([16]; MTCC 737, 24 h) [µg/mL] | other results
Cc1ccc(C2=NOC(C#N)CC2)cc1 (stereo unspecified) | 40 (≈ 200 µM) | 10.5 | 20 (≈ 99.9 µM) | 30 (≈ 150 µM) | 7.5 | 20 (≈ 99.9 µM) | 13.7 | 6.83 | 23.5 | 25 (≈ 125 µM) | 16.7 | 12.7 | 35 (≈ 175 µM) | 25 (≈ 125 µM) | 11.5 | 15 (≈ 74.9 µM) | 
GENTAMICIN |  |  | 15 |  |  |  |  |  |  |  |  |  |  |  |  |  | MIC [6]: 15 µg/mL; MIC [10]: 20 µg/mL; inhibition zone (IZ) [11]: 17.5 mm; MIC [16]: 15 µg/mL
COc1ccc(C2=NOC(Cc3ccc4c(c3)OCO4)CC2)cc1 (stereo unspecified) | 35 (≈ 108 µM) | 12.8 | 15 (≈ 46.1 µM) | 35 (≈ 108 µM) | 9.66 | 20 (≈ 61.5 µM) | 16.8 | 10.7 | 21.7 | 25 (≈ 76.8 µM) | 19.7 | 31.8 | 40 (≈ 123 µM) | 35 (≈ 108 µM) | 21.8 | 15 (≈ 46.1 µM) | 
COc1ccc(C2=NOC(CO)CC2)cc1OC (stereo unspecified) | 40 (≈ 159 µM) | 10.8 | 25 (≈ 99.5 µM) | 35 (≈ 139 µM) | 8.5 | 20 (≈ 79.6 µM) | 16.5 | 7.83 | 7.66 | 35 (≈ 139 µM) | 14.5 | 10.5 | 40 (≈ 159 µM) | 30 (≈ 119 µM) | 8.5 | 20 (≈ 79.6 µM) | 
Cc1ccc(C2=NOC(C#N)CC2)cc1C (stereo unspecified) | 20 (≈ 93.3 µM) | 15.7 | 15 (≈ 70 µM) | 15 (≈ 70 µM) | 12.2 | 15 (≈ 70 µM) | 21.5 | 11.7 | 21.5 | 25 (≈ 117 µM) | 19.8 | 15.2 | 20 (≈ 93.3 µM) | 15 (≈ 70 µM) | 15.5 | 10 (≈ 46.7 µM) | 
COc1ccc(C2=NOC(CO)CC2)cc1 (stereo unspecified) | 40 (≈ 181 µM) | 17.6 | 25 (≈ 113 µM) | 35 (≈ 158 µM) | 7.83 | 20 (≈ 90.4 µM) | 19.5 | 8.66 | 10.8 | 35 (≈ 158 µM) | 15.5 | 16.7 | 35 (≈ 158 µM) | 30 (≈ 136 µM) | 10.7 | 20 (≈ 90.4 µM) | 
Cc1ccc(C2=NOC(CCl)CC2)cc1 (stereo unspecified) | 15 (≈ 67.1 µM) | 17.7 | 15 (≈ 67.1 µM) | 10 (≈ 44.7 µM) | 14.5 | 15 (≈ 67.1 µM) | 20.8 | 13.8 | 16.7 | 20 (≈ 89.4 µM) | 16.5 | 11.5 | 15 (≈ 67.1 µM) | 15 (≈ 67.1 µM) | 15.7 | 10 (≈ 44.7 µM) | 
COc1ccc(C2=NOC(CCl)CC2)cc1 (stereo unspecified) | 20 (≈ 83.4 µM) | 25.2 | 10 (≈ 41.7 µM) | 15 (≈ 62.6 µM) | 21.7 | 15 (≈ 62.6 µM) | 29.7 | 19.5 | 14.7 | 20 (≈ 83.4 µM) | 17.7 | 29.5 | 15 (≈ 62.6 µM) | 10 (≈ 41.7 µM) | 9.5 | 10 (≈ 41.7 µM) | 
COc1ccc(C2=NOC(C#N)CC2)cc1OC (stereo unspecified) | 35 (≈ 142 µM) | 12.8 | 15 (≈ 60.9 µM) | 30 (≈ 122 µM) | 10.5 | 10 (≈ 40.6 µM) | 15.5 | 11.5 | 15.5 | 25 (≈ 102 µM) | 7.75 | 24.5 | 35 (≈ 142 µM) | 30 (≈ 122 µM) | 10.5 | 15 (≈ 60.9 µM) | 
Cc1ccc(C2=NOC(Cc3ccc4c(c3)OCO4)CC2)cc1C (stereo unspecified) | 15 (≈ 46.4 µM) | 22.8 | 20 (≈ 61.8 µM) | 20 (≈ 61.8 µM) | 18.8 | 20 (≈ 61.8 µM) | 25.3 | 15.7 | 21.3 | 30 (≈ 92.8 µM) | 15.5 | 11 | 10 (≈ 30.9 µM) | 10 (≈ 30.9 µM) | 11.5 | 15 (≈ 46.4 µM) | 
NYSTATIN | 10 |  |  | 15 |  |  |  |  |  |  |  |  | 15 | 20 |  |  | inhibition zone (IZ) [2]: 15.6 mm; inhibition zone (IZ) [5]: 13.2 mm; inhibition zone (IZ) [7]: 16.6 mm
CCOC(=O)C1CCC(c2ccc3c(c2)CCC3)=NO1 (stereo unspecified) | 15 (≈ 54.9 µM) | 32.8 | 25 (≈ 91.5 µM) | 20 (≈ 73.2 µM) | 28.5 | 20 (≈ 73.2 µM) | 36.5 | 26.7 | 18.7 | 30 (≈ 110 µM) | 13.5 | 13.4 | 10 (≈ 36.6 µM) | 10 (≈ 36.6 µM) | 10.7 | 20 (≈ 73.2 µM) | 
CCOC(=O)C1CCC(c2ccc(C)c(C)c2)=NO1 (stereo unspecified) | 20 (≈ 76.5 µM) | 16.7 | 15 (≈ 57.4 µM) | 25 (≈ 95.7 µM) | 12.7 | 20 (≈ 76.5 µM) | 19.8 | 11.5 | 17.8 | 20 (≈ 76.5 µM) | 16.7 | 12.8 | 15 (≈ 57.4 µM) | 15 (≈ 57.4 µM) | 13.5 | 10 (≈ 38.3 µM) | 
Cc1ccc(C2=NOC(CO)CC2)cc1 (stereo unspecified) | 35 (≈ 171 µM) | 15.8 | 30 (≈ 146 µM) | 30 (≈ 146 µM) | 12.5 | 25 (≈ 122 µM) | 19.8 | 11.5 | 7.5 | 35 (≈ 171 µM) | 19.8 | 10.8 | 30 (≈ 146 µM) | 25 (≈ 122 µM) | 8.83 | 25 (≈ 122 µM) | 
ClCC1CCC(c2ccc3c(c2)CCC3)=NO1 (stereo unspecified) | 15 (≈ 60.1 µM) | 34.5 | 15 (≈ 60.1 µM) | 20 (≈ 80.1 µM) | 32.8 | 15 (≈ 60.1 µM) | 38.5 | 28.8 | 13.5 | 20 (≈ 80.1 µM) | 25.8 | 34.5 | 10 (≈ 40 µM) | 10 (≈ 40 µM) | 11.8 | 10 (≈ 40 µM) | 
COc1ccc(C2=NOC(C#N)CC2)cc1 (stereo unspecified) | 40 (≈ 185 µM) | 13.4 | 15 (≈ 69.4 µM) | 35 (≈ 162 µM) | 8.5 | 15 (≈ 69.4 µM) | 18.5 | 9.5 | 9.5 | 25 (≈ 116 µM) | 6.66 | 12.2 | 35 (≈ 162 µM) | 30 (≈ 139 µM) | 10.2 | 10 (≈ 46.2 µM) | 
COc1ccc(C2=NOC(Cc3ccc4c(c3)OCO4)CC2)cc1OC (stereo unspecified) | 40 (≈ 113 µM) | 11.2 | 15 (≈ 42.2 µM) | 35 (≈ 98.5 µM) | 8.12 | 20 (≈ 56.3 µM) | 15.8 | 7.75 | 16.5 | 25 (≈ 70.3 µM) | 17.5 | 14.1 | 40 (≈ 113 µM) | 30 (≈ 84.4 µM) | 8.12 | 10 (≈ 28.1 µM) | 
CC1(C)S[C@@H]2[C@H](NC(=O)Cc3ccccc3)C(=O)N2[C@H]1C(=O)O [PENICILLIN G] |  |  |  |  |  |  |  |  | 9.38 |  | 0 | 0 |  |  | 0 |  | 
